Experiments:
[1] = target: GFP-Sc-Dyn AAA3 E/Q (E2488Q); experiment: NADH-coupled steady-state ATPase assay, GFP-Sc-Dyn AAA3 E/Q mutant; type: biochemical, S. cerevisiae; settings: 1 mM MgATP, n=3
[2] = target: GFP-Sc-Dyn AAA3 E/Q (E2488Q) (Saccharomyces cerevisiae, UniProt P36022, E2488Q); experiment: as above; type: biochemical, S. cerevisiae
GFP-Sc-Dyn [3] = target: T1, GFP-Sc-Dyn (Saccharomyces cerevisiae, UniProt P36022); experiment: NADH-coupled steady-state ATPase assay, GFP-Sc-Dyn basal ATPase; type: biochemical, S. cerevisiae
Sc-Dyn-lyso = Sc-Dyn-lyso (Saccharomyces cerevisiae, UniProt P36022); experiment: NADH-coupled steady-state ATPase assay, Sc-Dyn-lyso; type: biochemical, S. cerevisiae
Outline: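 Ten-dose DMSO serial dilution of test compound (stock top 4 mM) was preincubated 10 min at RT. MgATP (10 mM stock) started the reaction, and NADH fluorescence slopes were converted via an ADP standard curve.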

[4] = target: GFP-Sc-Dyn V2391S/M2732S (AAA3_V-S/AAA4_M-S) (Saccharomyces cerevisiae, UniProt P36022, M2732S/V2391S); experiment: Microscale thermophoresis; type: binding
[5] = target: GFP-Sc-Dyn AAA1 E/Q (E1849Q) (Saccharomyces cerevisiae, UniProt P36022, E1849Q); experiment: Microscale thermophoresis; type: binding, S. cerevisiae
GFP-Sc-Dyn [6] = target: T1, GFP-Sc-Dyn; experiment: Microtubule gliding assay; type: biochemical, S. cerevisiae; settings: 25 μM compound
Hs-dynein 1 [7] = target: T2, Hs-dynein 1 (Homo sapiens, UniProt Q14204); experiment: Radioactive ATPase assay, basal ATPase activity of Hs-dynein 1; type: biochemical
Outline: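 Hs-dynein 1 motor construct (N-terminal His6, aa 1320–4646) at 30 nM, without microtubules. Radioactive ATPase reaction ran for 45 min with test compound. Percent inhibition was obtained by normalising the ATPase rate with compound to DMSO control.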

Mm-VCP/p97 = Mm-VCP/p97 (Mus musculus, UniProt Q01853); experiment: NADH-coupled steady-state ATPase assay, Mm-VCP/p97; type: biochemical, M. musculus
Hs-dynein 1 [8] = target: T2, Hs-dynein 1; experiment: Radioactive ATPase assay, microtubule-stimulated ATPase activity of Hs-dynein 1; type: biochemical
Outline: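 Radioactive ATPase assay with Hs-dynein 1 (His6, aa 1320–4646; 30 nM) in the presence of microtubules. Reaction time was 45 min, and rates with test compound were normalised to DMSO control.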

Dm-spastin = Dm-spastin (Drosophila melanogaster, UniProt Q8I0P1, DEL311-372); experiment: NADH-coupled steady-state ATPase assay, Dm-spastin; type: biochemical, D. melanogaster
Hs-FIGL1 = target: T3, Hs-FIGL1 (Homo sapiens, UniProt Q6PIW4); experiment: NADH-coupled steady-state ATPase assay, Hs-FIGL1; type: biochemical, H. sapiens
T3 sequence (Q6PIW4 288-674): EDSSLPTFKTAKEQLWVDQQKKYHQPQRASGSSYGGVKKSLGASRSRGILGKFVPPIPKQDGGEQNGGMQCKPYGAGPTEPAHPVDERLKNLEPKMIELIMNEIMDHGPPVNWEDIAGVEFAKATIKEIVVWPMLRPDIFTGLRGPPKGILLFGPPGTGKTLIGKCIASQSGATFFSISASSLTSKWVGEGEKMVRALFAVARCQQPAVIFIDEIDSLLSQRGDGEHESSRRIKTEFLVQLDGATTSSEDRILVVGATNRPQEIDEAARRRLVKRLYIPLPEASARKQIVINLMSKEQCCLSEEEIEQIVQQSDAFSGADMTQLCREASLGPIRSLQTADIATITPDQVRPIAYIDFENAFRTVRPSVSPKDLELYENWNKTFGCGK
Outline: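 Recombinant Hs-FIGL1 (50 nM; E. coli-expressed) in 25 mM Na-MES pH 6.5, 70 mM KOAc, 20 mM (NH4)2SO4, 5 mM Mg(OAc)2, 1 mM TCEP, 0.01% Triton X-100, with NADH/PEP/pyruvate kinase/lactate dehydrogenase coupling system. Protein preincubated 10 min at RT with test compound, then MgATP added. NADH fluorescence (ex 340, em 440 nm) slope converted to ATPase rate with an ADP standard curve.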

Xl-katanin = Xl-katanin (Xenopus laevis, UniProt Q9PUL2); experiment: NADH-coupled steady-state ATPase assay, Xl-katanin; type: biochemical, X. laevis
Outline: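 Recombinant Xl-katanin (50 nM; E. coli, MBP-trap, MonoQ and gel filtration) in 25 mM K-HEPES pH 7.5, 70 mM KCl, 20 mM (NH4)2SO4, 5 mM MgCl2, 2.5 mM DTT, 0.01% Triton X-100 plus NADH-coupled regeneration mix. After 10 min RT preincubation with test compound, MgATP started the reaction. The fluorescence decrease rate (340/440 nm) was converted to ATPase rate using an ADP standard curve.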

Sc-DynGST = Sc-DynGST (Saccharomyces cerevisiae, UniProt P36022); experiment: Single-molecule motility assay; type: biochemical, S. cerevisiae
[9] = target: Sc-Dyn-lysoMut (AAA1 E/Q) (Saccharomyces cerevisiae, UniProt P36022, E1849Q); experiment: Microscale thermophoresis; type: binding, S. cerevisiae
[10] = target: T4, GFP-Sc-Dyn AAA4 E/Q (E2819Q) (Saccharomyces cerevisiae, UniProt P36022, E2819Q); experiment: Microscale thermophoresis; type: binding, S. cerevisiae
[11] = target: GFP-Sc-Dyn AAA4 E/Q (E2819Q); experiment: NADH-coupled steady-state ATPase assay, GFP-Sc-Dyn AAA4 E/Q mutant; type: biochemical, S. cerevisiae; settings: 1 mM MgATP, n=3
[12] = target: T4, GFP-Sc-Dyn AAA4 E/Q (E2819Q); experiment: as above; type: biochemical, S. cerevisiae
[13] = 1% DMSO, 1 mM Mg-ATP, mean ± SD
[14] = single-molecule, 0-50 μM compound

T2 sequence (Q14204 1320-4646): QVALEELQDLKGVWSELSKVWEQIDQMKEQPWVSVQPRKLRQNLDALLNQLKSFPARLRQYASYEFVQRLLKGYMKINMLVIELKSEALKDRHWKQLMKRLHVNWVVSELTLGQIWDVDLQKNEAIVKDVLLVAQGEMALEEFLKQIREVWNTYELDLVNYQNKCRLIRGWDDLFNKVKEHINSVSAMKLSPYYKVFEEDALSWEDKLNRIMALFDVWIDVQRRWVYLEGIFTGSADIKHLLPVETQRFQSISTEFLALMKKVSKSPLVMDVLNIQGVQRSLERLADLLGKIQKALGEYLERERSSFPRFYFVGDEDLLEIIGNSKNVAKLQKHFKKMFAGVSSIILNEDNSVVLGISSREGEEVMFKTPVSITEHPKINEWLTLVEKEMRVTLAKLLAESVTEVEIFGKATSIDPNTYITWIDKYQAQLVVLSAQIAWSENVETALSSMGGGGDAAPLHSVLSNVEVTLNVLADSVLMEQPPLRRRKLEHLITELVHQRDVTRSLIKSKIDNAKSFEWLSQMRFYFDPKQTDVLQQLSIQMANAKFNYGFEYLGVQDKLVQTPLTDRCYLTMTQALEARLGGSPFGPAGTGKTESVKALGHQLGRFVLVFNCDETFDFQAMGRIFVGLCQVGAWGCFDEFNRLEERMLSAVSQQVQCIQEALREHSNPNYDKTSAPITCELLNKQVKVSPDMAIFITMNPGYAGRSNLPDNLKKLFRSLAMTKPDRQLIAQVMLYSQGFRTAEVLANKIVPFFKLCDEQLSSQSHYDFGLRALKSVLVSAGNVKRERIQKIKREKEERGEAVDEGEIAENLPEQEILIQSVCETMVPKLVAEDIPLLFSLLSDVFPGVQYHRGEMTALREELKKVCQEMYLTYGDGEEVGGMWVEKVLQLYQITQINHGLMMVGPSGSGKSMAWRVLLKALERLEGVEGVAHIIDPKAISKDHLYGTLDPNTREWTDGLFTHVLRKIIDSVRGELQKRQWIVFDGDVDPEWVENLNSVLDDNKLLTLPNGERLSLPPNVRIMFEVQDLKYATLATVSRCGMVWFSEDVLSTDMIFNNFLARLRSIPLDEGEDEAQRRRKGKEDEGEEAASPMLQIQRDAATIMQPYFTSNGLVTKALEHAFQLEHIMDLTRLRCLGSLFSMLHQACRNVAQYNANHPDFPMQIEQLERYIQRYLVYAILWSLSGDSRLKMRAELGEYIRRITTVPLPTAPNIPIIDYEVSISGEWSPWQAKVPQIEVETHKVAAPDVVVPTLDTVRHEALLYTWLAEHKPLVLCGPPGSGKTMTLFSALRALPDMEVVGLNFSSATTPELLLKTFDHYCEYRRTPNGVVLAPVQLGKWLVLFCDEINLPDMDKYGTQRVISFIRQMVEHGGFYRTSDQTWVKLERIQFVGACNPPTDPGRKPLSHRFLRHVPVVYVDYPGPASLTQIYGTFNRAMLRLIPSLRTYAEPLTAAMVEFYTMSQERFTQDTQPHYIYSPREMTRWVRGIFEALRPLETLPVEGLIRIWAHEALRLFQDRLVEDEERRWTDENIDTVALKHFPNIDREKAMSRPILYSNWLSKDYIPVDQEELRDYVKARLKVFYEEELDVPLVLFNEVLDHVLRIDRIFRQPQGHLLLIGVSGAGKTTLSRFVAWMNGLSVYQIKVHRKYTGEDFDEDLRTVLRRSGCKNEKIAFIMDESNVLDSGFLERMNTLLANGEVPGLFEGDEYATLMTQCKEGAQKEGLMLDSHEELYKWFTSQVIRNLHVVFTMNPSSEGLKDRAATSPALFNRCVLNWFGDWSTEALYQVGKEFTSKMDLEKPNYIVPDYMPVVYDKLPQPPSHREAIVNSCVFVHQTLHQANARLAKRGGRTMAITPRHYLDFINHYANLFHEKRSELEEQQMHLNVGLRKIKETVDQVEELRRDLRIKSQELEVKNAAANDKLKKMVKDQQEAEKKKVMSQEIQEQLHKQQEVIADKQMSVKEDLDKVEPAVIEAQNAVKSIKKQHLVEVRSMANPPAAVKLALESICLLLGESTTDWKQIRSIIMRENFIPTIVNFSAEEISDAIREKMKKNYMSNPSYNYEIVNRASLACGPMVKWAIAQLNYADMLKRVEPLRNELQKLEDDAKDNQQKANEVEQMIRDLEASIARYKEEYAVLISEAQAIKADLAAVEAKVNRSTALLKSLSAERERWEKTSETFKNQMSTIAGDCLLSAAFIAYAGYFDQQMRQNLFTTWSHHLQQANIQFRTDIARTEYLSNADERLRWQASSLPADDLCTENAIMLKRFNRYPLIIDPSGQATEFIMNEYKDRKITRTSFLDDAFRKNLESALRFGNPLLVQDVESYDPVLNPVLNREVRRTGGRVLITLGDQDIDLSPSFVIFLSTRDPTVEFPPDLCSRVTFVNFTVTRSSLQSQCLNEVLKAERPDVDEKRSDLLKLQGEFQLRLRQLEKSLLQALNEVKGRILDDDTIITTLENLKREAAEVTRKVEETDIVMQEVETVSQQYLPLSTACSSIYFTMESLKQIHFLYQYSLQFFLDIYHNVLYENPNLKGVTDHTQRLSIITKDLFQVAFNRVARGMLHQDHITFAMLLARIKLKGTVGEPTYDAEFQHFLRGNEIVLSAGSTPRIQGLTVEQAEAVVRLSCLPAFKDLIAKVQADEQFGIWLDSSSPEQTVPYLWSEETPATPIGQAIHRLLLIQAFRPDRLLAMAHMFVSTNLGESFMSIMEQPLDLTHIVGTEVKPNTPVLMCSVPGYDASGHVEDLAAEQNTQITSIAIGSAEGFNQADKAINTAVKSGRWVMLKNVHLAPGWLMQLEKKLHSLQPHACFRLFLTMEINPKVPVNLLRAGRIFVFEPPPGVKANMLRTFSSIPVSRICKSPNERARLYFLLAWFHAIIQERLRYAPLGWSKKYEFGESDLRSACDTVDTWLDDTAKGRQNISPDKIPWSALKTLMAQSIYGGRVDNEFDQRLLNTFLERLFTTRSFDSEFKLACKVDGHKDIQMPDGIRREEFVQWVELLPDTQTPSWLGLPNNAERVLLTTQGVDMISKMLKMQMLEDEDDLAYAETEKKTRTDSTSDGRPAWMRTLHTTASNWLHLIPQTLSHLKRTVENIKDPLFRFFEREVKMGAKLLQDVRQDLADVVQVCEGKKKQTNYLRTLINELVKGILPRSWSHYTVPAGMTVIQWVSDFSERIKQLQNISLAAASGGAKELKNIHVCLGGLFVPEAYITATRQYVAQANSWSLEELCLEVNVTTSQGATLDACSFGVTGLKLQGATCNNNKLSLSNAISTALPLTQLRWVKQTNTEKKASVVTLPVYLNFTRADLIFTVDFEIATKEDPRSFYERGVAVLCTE
Sequence of Xl-katanin (Q9PUL2 whole entry): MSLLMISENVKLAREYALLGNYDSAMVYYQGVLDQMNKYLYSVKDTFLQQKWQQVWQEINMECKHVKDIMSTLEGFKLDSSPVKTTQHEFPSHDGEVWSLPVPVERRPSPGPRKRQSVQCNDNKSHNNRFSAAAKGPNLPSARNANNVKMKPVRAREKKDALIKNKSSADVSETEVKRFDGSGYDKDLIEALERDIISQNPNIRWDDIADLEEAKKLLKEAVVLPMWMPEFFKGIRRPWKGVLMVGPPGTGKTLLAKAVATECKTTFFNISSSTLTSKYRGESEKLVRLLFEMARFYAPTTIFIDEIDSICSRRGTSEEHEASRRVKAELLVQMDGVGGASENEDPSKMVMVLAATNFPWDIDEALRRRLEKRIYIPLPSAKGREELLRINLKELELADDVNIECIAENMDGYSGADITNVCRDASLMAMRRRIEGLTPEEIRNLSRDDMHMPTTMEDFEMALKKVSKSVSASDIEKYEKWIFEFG
Sequence of Mm-VCP/p97 (Q01853 whole entry): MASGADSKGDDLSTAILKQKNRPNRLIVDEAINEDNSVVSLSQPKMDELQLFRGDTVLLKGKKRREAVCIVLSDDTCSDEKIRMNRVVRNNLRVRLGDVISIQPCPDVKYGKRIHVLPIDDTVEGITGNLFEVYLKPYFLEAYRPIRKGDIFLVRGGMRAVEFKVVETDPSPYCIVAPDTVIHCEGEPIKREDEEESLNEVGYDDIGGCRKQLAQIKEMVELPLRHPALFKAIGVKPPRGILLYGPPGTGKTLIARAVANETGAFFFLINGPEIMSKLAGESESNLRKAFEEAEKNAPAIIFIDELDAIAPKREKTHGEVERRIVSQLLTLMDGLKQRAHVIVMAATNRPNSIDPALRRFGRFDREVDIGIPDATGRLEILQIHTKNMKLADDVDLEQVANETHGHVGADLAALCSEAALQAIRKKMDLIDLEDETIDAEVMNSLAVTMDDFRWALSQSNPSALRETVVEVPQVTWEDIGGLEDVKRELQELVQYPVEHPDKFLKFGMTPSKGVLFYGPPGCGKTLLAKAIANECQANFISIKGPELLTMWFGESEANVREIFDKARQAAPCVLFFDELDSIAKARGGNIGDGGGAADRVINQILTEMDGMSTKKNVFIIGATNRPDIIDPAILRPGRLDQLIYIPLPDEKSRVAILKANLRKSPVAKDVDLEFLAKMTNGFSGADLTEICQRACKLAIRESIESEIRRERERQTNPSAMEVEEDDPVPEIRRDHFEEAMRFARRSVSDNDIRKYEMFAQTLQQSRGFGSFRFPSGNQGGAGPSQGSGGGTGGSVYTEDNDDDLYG

With `N#Cc1c(C2(c3ccc(Cl)cc3)CC2)nn2c(=O)c(Oc3cccc(Br)c3)c[nH]c12` [compound 20, 6-(3-bromophenoxy)-2-[1-(4-chlorophenyl)cyclopropyl]-7-oxo-4H-pyrazolo[1,5-a]pyrimidine-3-carbonitrile] the “IC50 fold lower than that of GFP-Sc-Dyn, AAA3 E/Q mutant” value [1] was ~ 2 fold, the IC50 [2] was 8.2 ± 1.4 µM and the IC50 (GFP-Sc-Dyn [3]) was 14 ± 1 µM. The IC50 (Sc-Dyn-lyso) was 15 ± 3.1 µM, the EC50 [4] was over 100 µM and the EC50 [5] was 73 ± 114 µM. For the same compound, the “Hill slope, binding to AAA1 E/Q mutant (MST)” value ([5]; mean ± 95% CI, n=4) was 1.3 ± 0.9, the “Time until most microtubules become immotile” value (GFP-Sc-Dyn [6]) was at most 30 min and the “Microtubule gliding velocity, 30 minutes after treatment” value (GFP-Sc-Dyn [6]; [13]) was 3 ± 5. The “Microtubule gliding velocity, immediately after treatment” value (GFP-Sc-Dyn [6]; [13]) was 35 ± 19, the IC50 (Hs-dynein 1 [7]) was 12 ± 9.3 µM and the “Inhibition of Hs-dynein 1 basal ATPase activity (in words)” value (Hs-dynein 1 [7]; compounds tested at 20 μM, 1 mM MgATP, no microtubules, n=2) was “most active”. For the same compound, the “Reduction of ATPase activity, Mm-VCP” value (Mm-VCP/p97; 20 μM, 1 mM MgATP) was under 25%, the “Percent steady-state ATPase activity, Mm-p97” value (Mm-VCP/p97; compound 20 μM, mean ± SD, n=3) was 99 ± 7.9% and the IC50 (Hs-dynein 1 [8]) was about 10 µM. For the same compound, the “Reduction of ATPase activity, Dm-spastin” value (Dm-spastin; 20 μM, 1 mM MgATP) was under 25%, the “Percent steady-state ATPase activity, Dm-spastin” value (Dm-spastin; compound 20 μM, mean ± SD, n=3) was 88 ± 4.4% and the “Percent steady-state ATPase activity, Hs-FIGL” value (Hs-FIGL1; compound 20 μM, mean ± SD, n=3) was 15 ± 11%. For the same compound, the inhibition at 20 µM (Hs-FIGL1; read-out: Inhibition of ATPase activity, Hs-FIGL1) was about 85%, the “Reduction of ATPase activity, Xl-katanin” value (Xl-katanin; 20 μM, 1 mM MgATP) was under 25% and the “Percent steady-state ATPase activity, Xl-katanin” value (Xl-katanin; compound 20 μM, mean ± SD, n=3) was 76 ± 9.0%. The EC50 (Sc-DynGST) was 12.7 ± 2.5 µM, the “Pausing during processive runs (in words)” value (Sc-DynGST; single-molecule) was “no significant pausing” and the “Effect on dynein processivity (run length) (in words)” value (Sc-DynGST; [14]) was “little to no effect”. For the same compound, the “Effect on dynein velocity (in words)” value (Sc-DynGST; [14]) was “little to no effect”, the EC50 [9] was 34 ± 11 µM and the EC50 [10] was over 200 µM. For the same compound, the “IC50 fold lower than that of GFP-Sc-Dyn, AAA4 E/Q mutant” value [11] was ~ 5 fold and the IC50 [12] was 2.9 ± 0.3 µM.
